Measured values from ChEMBL document CHEMBL1944507, “Structure-activity relationships for amide-, carbamate-, and urea-linked analogues of the tuberculosis drug (6S)-2-nitro-6-{[4-(trifluoromethoxy)benzyl]oxy}-6,7-dihydro-5H-imidazo[2,1-b][1,3]oxazine (PA-824)” (J Med Chem, 2012).
≈ marks a conversion by molar mass, not a printed value.

Columns and labels:
[1] = system: Mycobacterium tuberculosis; test: Antimicrobial activity against Mycobacterium tuberculosis H37Rv ATCC 27294 harboring pFCA-lux AB gene measured under aerobic condition after 8 days by luminescence analysis; assay type: functional; settings: H37Rv ATCC 27294, 192 h
Method in brief: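 MABA: replicating M. tb H37Rv exposed to compound aerobically for 8 days. […] Mean of at least two independent determinations ± SD.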

[2] = system: Mycobacterium tuberculosis; test: Antimicrobial activity against Mycobacterium tuberculosis H37Rv ATCC 27294 harboring pFCA-lux AB gene measured under anaerobic condition after 11 days by luminescence analysis; assay type: functional; settings: H37Rv ATCC 27294, 264 h
Method in brief: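 LORA: luminescence-based low-oxygen-recovery assay on nonreplicating M. tb, 11-day anaerobic exposure. MIC is the mean of at least two independent determinations ± SD.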

SMILES | MIC [1] | MIC [2]
O=C(N[C@@H]1COc2nc([N+](=O)[O-])cn2C1)c1ccc(OC(F)(F)F)cc1 | 1.8 µM (≈ 0.67 µg/mL) | –
CN(C(=O)c1cccc(OC(F)(F)F)c1)[C@@H]1COc2nc([N+](=O)[O-])cn2C1 | 24 µM (≈ 9.27 µg/mL) | > 64 µM
CN(C(=O)c1ccc(OC(F)(F)F)cc1)[C@@H]1COc2nc([N+](=O)[O-])cn2C1 | 22 µM (≈ 8.5 µg/mL) | > 64 µM
O=[N+]([O-])c1cn2c(n1)OC[C@@H](NS(=O)(=O)c1ccccc1OC(F)(F)F)C2 | > 64 µM | > 64 µM
O=[N+]([O-])c1cn2c(n1)OC[C@@H](NS(=O)(=O)c1cccc(OC(F)(F)F)c1)C2 | > 64 µM | > 64 µM
O=[N+]([O-])c1cn2c(n1)OC[C@@H](NS(=O)(=O)c1ccc(OC(F)(F)F)cc1)C2 | 9.7 µM (≈ 3.96 µg/mL) | > 64 µM
CN([C@@H]1COc2nc([N+](=O)[O-])cn2C1)S(=O)(=O)c1ccccc1OC(F)(F)F | 20 µM (≈ 8.45 µg/mL) | 45 µM (≈ 19 µg/mL)
CN([C@@H]1COc2nc([N+](=O)[O-])cn2C1)S(=O)(=O)c1cccc(OC(F)(F)F)c1 | 12 µM (≈ 5.07 µg/mL) | 64 µM (≈ 27 µg/mL)
CN([C@@H]1COc2nc([N+](=O)[O-])cn2C1)S(=O)(=O)c1ccc(OC(F)(F)F)cc1 | 0.53 µM (≈ 0.224 µg/mL) | 22 µM (≈ 9.29 µg/mL)
O=C(Cc1ccc(OC(F)(F)F)cc1)N[C@@H]1COc2nc([N+](=O)[O-])cn2C1 | 0.27 µM (≈ 0.104 µg/mL) | 21 µM (≈ 8.11 µg/mL)
O=C(CN[C@@H]1COc2nc([N+](=O)[O-])cn2C1)c1ccc(OC(F)(F)F)cc1 | 7.6 µM (≈ 2.94 µg/mL) | > 64 µM
O=C(CN[C@@H]1COc2nc([N+](=O)[O-])cn2C1)Nc1ccc(OC(F)(F)F)cc1 | 0.7 µM (≈ 0.281 µg/mL) | 46 µM (≈ 18.5 µg/mL)
O=C(N[C@@H]1COc2nc([N+](=O)[O-])cn2C1)Oc1ccc(OC(F)(F)F)cc1 | > 64 µM | 64 µM (≈ 24.8 µg/mL)
O=C(N[C@@H]1COc2nc([N+](=O)[O-])cn2C1)OCc1ccc(OC(F)(F)F)cc1 | 0.15 µM (≈ 0.0603 µg/mL) | 11 µM (≈ 4.43 µg/mL)
O=C(Nc1ccc(OC(F)(F)F)cc1)N[C@@H]1COc2nc([N+](=O)[O-])cn2C1 | 0.23 µM (≈ 0.0891 µg/mL) | 4.2 µM (≈ 1.63 µg/mL)
O=C(N[C@@H]1COc2nc([N+](=O)[O-])cn2C1)OCc1ccc(-c2ccc(OC(F)(F)F)cc2)cc1 | 0.11 µM (≈ 0.0526 µg/mL) | 5 µM (≈ 2.39 µg/mL)
O=C(N[C@@H]1COc2nc([N+](=O)[O-])cn2C1)OCc1ccc(-c2ccc(C(F)(F)F)nc2)cc1 | 0.23 µM (≈ 0.107 µg/mL) | 4.7 µM (≈ 2.18 µg/mL)

SMILES | MIC [1] | MIC [2]
O=C(N[C@@H]1COc2nc([N+](=O)[O-])cn2C1)OCc1ccc(-c2ccc(F)nc2)cc1 | 0.34 µM (≈ 0.141 µg/mL) | 4.3 µM (≈ 1.78 µg/mL)
O=C(Nc1cccc(-c2ccc(C(F)(F)F)cc2)c1)N[C@@H]1COc2nc([N+](=O)[O-])cn2C1 | 0.035 µM (≈ 0.0157 µg/mL) | 3.6 µM (≈ 1.61 µg/mL)
O=C(Nc1cccc(-c2ccc(F)cc2)c1)N[C@@H]1COc2nc([N+](=O)[O-])cn2C1 | 0.03 µM (≈ 0.0119 µg/mL) | 3.8 µM (≈ 1.51 µg/mL)
O=C(Nc1cccc(-c2ccc(OC(F)(F)F)cc2)c1)N[C@@H]1COc2nc([N+](=O)[O-])cn2C1 | 0.25 µM (≈ 0.116 µg/mL) | 5.8 µM (≈ 2.69 µg/mL)
O=C(Nc1cccc(-c2ccc(C(F)(F)F)nc2)c1)N[C@@H]1COc2nc([N+](=O)[O-])cn2C1 | 0.22 µM (≈ 0.0986 µg/mL) | 13 µM (≈ 5.83 µg/mL)
O=C(Nc1cccc(-c2ccc(F)nc2)c1)N[C@@H]1COc2nc([N+](=O)[O-])cn2C1 | 0.23 µM (≈ 0.0916 µg/mL) | 15 µM (≈ 5.98 µg/mL)
O=C(Nc1ccc(-c2ccc(C(F)(F)F)cc2)cc1)N[C@@H]1COc2nc([N+](=O)[O-])cn2C1 | 0.19 µM (≈ 0.085 µg/mL) | > 32 µM
O=C(Nc1ccc(-c2ccc(F)cc2)cc1)N[C@@H]1COc2nc([N+](=O)[O-])cn2C1 | 1.3 µM (≈ 0.517 µg/mL) | 9.1 µM (≈ 3.62 µg/mL)
O=C(Nc1ccc(-c2ccc(OC(F)(F)F)cc2)cc1)N[C@@H]1COc2nc([N+](=O)[O-])cn2C1 | 0.06 µM (≈ 0.0278 µg/mL) | 18 µM (≈ 8.34 µg/mL)
O=C(NCc1ccc(-c2ccc(OC(F)(F)F)cc2)cc1)N[C@@H]1COc2nc([N+](=O)[O-])cn2C1 | 1 µM (≈ 0.477 µg/mL) | 32 µM (≈ 15.3 µg/mL)
O=C(NCc1ccc(-c2ccc(C(F)(F)F)nc2)cc1)N[C@@H]1COc2nc([N+](=O)[O-])cn2C1 | 0.4 µM (≈ 0.185 µg/mL) | > 32 µM
O=C(Nc1cccc(-c2ccc(C(F)(F)F)cc2)c1)O[C@@H]1COc2nc([N+](=O)[O-])cn2C1 | 0.04 µM (≈ 0.0179 µg/mL) | 1 µM (≈ 0.448 µg/mL)
O=C(Nc1cccc(-c2ccc(F)cc2)c1)O[C@@H]1COc2nc([N+](=O)[O-])cn2C1 | 0.027 µM (≈ 0.0108 µg/mL) | 1.5 µM (≈ 0.598 µg/mL)
O=C(Nc1cccc(-c2ccc(OC(F)(F)F)cc2)c1)O[C@@H]1COc2nc([N+](=O)[O-])cn2C1 | 0.06 µM (≈ 0.0279 µg/mL) | 0.85 µM (≈ 0.395 µg/mL)
O=C(Nc1cccc(-c2ccc(C(F)(F)F)nc2)c1)O[C@@H]1COc2nc([N+](=O)[O-])cn2C1 | 0.11 µM (≈ 0.0494 µg/mL) | 2.9 µM (≈ 1.3 µg/mL)
O=C(Nc1cccc(-c2ccc(F)nc2)c1)O[C@@H]1COc2nc([N+](=O)[O-])cn2C1 | 0.24 µM (≈ 0.0958 µg/mL) | 5.8 µM (≈ 2.32 µg/mL)
O=C(Nc1ccc(-c2ccc(C(F)(F)F)cc2)cc1)O[C@@H]1COc2nc([N+](=O)[O-])cn2C1 | 0.055 µM (≈ 0.0247 µg/mL) | > 32 µM
